# Experiments:
# HeLa = test: Antiproliferative activity against human HeLa cells after 72 hrs by MTT assay; assay type: functional, cell-based
# Outline: (§1)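 Cells grown in MEM with 10% FCS, 1% non-essential amino acids and 1% penicillin-streptomycin. Seeded at 5000 cells/well, exposed to 0.1–30.0 µM compound for 72 h. MTT (5 mg/ml solution) was then added for 4 h, formazan dissolved in DMSO, and absorbance read at 545 nm. Cisplatin served as positive control. IC50 came from sigmoidal dose–response fits (log inhibitor vs normalized response, variable slope).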
# MDA-MB-231 = test: Antiproliferative activity against human MDA-MB-231 cells after 72 hrs by MTT assay; assay type: functional, cell-based; settings: MDA-MB-231, 72 h; outline: as §1
# MCF7 = test: Antiproliferative activity against human MCF7 cells after 72 hrs by MTT assay; assay type: functional, cell-based; settings: MCF7, 72 h; outline: as §1
# [1] = Cytotoxicity against mouse L5178 cells after 48 hrs by MTT assay; assay type: functional, cell-based; settings: L5178, 48 h
# Outline: (§2)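 Parental mouse lymphoma L5178 and the MDR line made by pHa MDR1/A retrovirus transfection, selected with 60 µg/L colchicine. Grown in McCoy's 5A with horse serum at 37°C, 5% CO2. 5 x 10^4 cells/well, serial compound dilutions, 48 h. MTT added to 0.5 mg/mL final for 4 h, then 10% SDS in 0.01 M HCl overnight, OD read at 540 and 630 nm. IC50 taken as median cytotoxic activity (Dm) from control lanes of checkerboard plates, n=2.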
# [2] = Cytotoxicity against mouse L5178 cells expressing human ABCB1 after 48 hrs by MTT assay; assay type: functional, cell-based; settings: L5178, 48 h; outline: as §2
# ABCB1 (P-glycoprotein) = ABCB1 (P-glycoprotein) (Homo sapiens, UniProt P08183); test: Inhibition of human ABCB1 expressed in mouse L5178 cells assessed as increase in rhodamine-123 accumulation at 20 uM after 10 mins by flow cytometric analysis relative to control; assay type: cell-based; settings: mouse L5178 cells expressing human ABCB1, probe rhodamine-123
# Chain of ABCB1 (P-glycoprotein) (P08183 whole entry): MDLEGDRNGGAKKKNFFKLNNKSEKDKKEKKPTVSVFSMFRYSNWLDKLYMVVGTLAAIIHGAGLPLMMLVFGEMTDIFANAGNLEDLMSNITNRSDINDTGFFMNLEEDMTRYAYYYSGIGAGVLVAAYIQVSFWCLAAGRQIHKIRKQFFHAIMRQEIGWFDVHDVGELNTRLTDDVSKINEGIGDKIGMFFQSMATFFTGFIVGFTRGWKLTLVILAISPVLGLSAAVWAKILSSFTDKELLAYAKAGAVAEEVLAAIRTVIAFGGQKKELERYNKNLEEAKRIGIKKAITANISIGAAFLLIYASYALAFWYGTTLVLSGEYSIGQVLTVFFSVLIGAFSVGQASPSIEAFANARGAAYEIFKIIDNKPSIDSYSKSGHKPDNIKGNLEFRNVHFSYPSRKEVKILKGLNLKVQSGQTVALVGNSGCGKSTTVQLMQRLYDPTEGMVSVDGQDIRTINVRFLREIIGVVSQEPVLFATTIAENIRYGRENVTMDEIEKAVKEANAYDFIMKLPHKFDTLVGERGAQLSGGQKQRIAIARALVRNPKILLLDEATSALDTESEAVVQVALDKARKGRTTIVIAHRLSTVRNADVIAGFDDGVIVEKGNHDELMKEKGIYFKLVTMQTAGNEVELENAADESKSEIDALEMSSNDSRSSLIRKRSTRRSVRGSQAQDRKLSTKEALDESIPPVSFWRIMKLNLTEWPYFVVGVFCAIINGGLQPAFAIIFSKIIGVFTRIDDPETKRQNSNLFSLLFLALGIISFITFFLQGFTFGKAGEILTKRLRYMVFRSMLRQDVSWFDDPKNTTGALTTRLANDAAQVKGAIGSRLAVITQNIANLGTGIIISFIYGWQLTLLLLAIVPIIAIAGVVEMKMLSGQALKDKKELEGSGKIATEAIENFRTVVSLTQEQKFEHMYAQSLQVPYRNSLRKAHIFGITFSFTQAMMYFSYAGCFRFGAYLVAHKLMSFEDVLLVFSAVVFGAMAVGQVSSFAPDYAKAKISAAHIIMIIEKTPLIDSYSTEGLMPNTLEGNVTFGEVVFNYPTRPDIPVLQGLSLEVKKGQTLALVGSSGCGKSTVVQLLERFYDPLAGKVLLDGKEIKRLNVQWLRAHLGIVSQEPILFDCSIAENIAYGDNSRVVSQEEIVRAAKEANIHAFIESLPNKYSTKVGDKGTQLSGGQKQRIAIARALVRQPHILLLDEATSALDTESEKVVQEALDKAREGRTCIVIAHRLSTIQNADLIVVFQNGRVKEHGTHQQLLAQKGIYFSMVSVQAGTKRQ
# Outline: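 Cells at 2 × 10^6/mL were preincubated 10 min with compound. Rhodamine 123 then added to 5.2 µM final, 20 min at 37 °C. Cells washed twice in PBS, resuspended and read by flow cytometry. Percent inhibition was scaled between MDR-cell accumulation (0%) and parental L5178 accumulation (100%). Controls: 100 nM tariquidar (positive) and 2% DMSO (negative).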
# [3] = Synergistic cytotoxicity against mouse L5178 cells expressing human ABCB1 assessed as combination index at ED50 using 15:1 test compound to doxorubicin ratio after 48 hrs by MTT-based checkerboard microplate method; assay type: functional
# Outline: (§3)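 Checkerboard microplate combinations of compound with doxorubicin at constant molar ratios. 5 × 10^4 cells/well in McCoy's 5A, 48 h at 37°C, 5% CO2. MTT added to 0.5 mg/mL final for 4 h, SDS/HCl overnight, OD read at 540 and 630 nm. Combination indices derived per ratio for 50%, 75% and 90% growth inhibition by median-effect analysis.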
# [4] = Synergistic cytotoxicity against mouse L5178 cells assessed as combination index at ED90 using 150:1 test compound to doxorubicin ratio after 48 hrs by MTT-based checkerboard microplate method; assay type: functional; outline: as §3
# [5] = Synergistic cytotoxicity against mouse L5178 cells expressing human ABCB1 assessed as combination index at ED75 using 15:1 test compound to doxorubicin ratio after 48 hrs by MTT-based checkerboard microplate method; assay type: functional; outline: as §3
# [6] = Synergistic cytotoxicity against mouse L5178 cells expressing human ABCB1 assessed as combination index at ED90 using 15:1 test compound to doxorubicin ratio after 48 hrs by MTT-based checkerboard microplate method; assay type: functional; outline: as §3
# [7] = Synergistic cytotoxicity against mouse L5178 cells expressing human ABCB1 assessed as combination index at ED50 using 30:1 test compound to doxorubicin ratio after 48 hrs by MTT-based checkerboard microplate method; assay type: functional; outline: as §3
# [8] = Synergistic cytotoxicity against mouse L5178 cells expressing human ABCB1 assessed as combination index at ED75 using 30:1 test compound to doxorubicin ratio after 48 hrs by MTT-based checkerboard microplate method; assay type: functional; outline: as §3
# [9] = Synergistic cytotoxicity against mouse L5178 cells expressing human ABCB1 assessed as combination index at ED90 using 30:1 test compound to doxorubicin ratio after 48 hrs by MTT-based checkerboard microplate method; assay type: functional; outline: as §3
# [10] = Synergistic cytotoxicity against mouse L5178 cells expressing human ABCB1 assessed as combination index at ED50 using 7.5:1 test compound to doxorubicin ratio after 48 hrs by MTT-based checkerboard microplate method; assay type: functional; outline: as §3
# [11] = Synergistic cytotoxicity against mouse L5178 cells expressing human ABCB1 assessed as combination index at ED90 using 7.5:1 test compound to doxorubicin ratio after 48 hrs by MTT-based checkerboard microplate method; assay type: functional; outline: as §3
# [12] = Synergistic cytotoxicity against mouse L5178 cells assessed as combination index at ED50 using 37.5:1 test compound to doxorubicin ratio after 48 hrs by MTT-based checkerboard microplate method; assay type: functional; outline: as §3
# [13] = Synergistic cytotoxicity against mouse L5178 cells assessed as combination index at ED75 using 37.5:1 test compound to doxorubicin ratio after 48 hrs by MTT-based checkerboard microplate method; assay type: functional; outline: as §3
# [14] = Synergistic cytotoxicity against mouse L5178 cells expressing human ABCB1 assessed as combination index at ED50 using 3.75:1 test compound to doxorubicin ratio after 48 hrs by MTT-based checkerboard microplate method; assay type: functional; outline: as §3
# [15] = Synergistic cytotoxicity against mouse L5178 cells expressing human ABCB1 assessed as combination index at ED75 using 3.75:1 test compound to doxorubicin ratio after 48 hrs by MTT-based checkerboard microplate method; assay type: functional; outline: as §3
# [16] = Synergistic cytotoxicity against mouse L5178 cells expressing human ABCB1 assessed as combination index at ED90 using 3.75:1 test compound to doxorubicin ratio after 48 hrs by MTT-based checkerboard microplate method; assay type: functional; outline: as §3
# [17] = Synergistic cytotoxicity against mouse L5178 cells assessed as combination index at ED50 using 75:1 test compound to doxorubicin ratio after 48 hrs by MTT-based checkerboard microplate method; assay type: functional; outline: as §3
# [18] = Synergistic cytotoxicity against mouse L5178 cells assessed as combination index at ED75 using 75:1 test compound to doxorubicin ratio after 48 hrs by MTT-based checkerboard microplate method; assay type: functional; outline: as §3
# [19] = Synergistic cytotoxicity against mouse L5178 cells assessed as combination index at ED90 using 75:1 test compound to doxorubicin ratio after 48 hrs by MTT-based checkerboard microplate method; assay type: functional; outline: as §3
# [20] = Synergistic cytotoxicity against mouse L5178 cells expressing human ABCB1 assessed as combination index at ED50 using 60:1 test compound to doxorubicin ratio after 48 hrs by MTT-based checkerboard microplate method; assay type: functional; outline: as §3
# [21] = Synergistic cytotoxicity against mouse L5178 cells expressing human ABCB1 assessed as combination index at ED90 using 60:1 test compound to doxorubicin ratio after 48 hrs by MTT-based checkerboard microplate method; assay type: functional; outline: as §3
# [22] = Synergistic cytotoxicity against mouse L5178 cells assessed as combination index at ED50 using 600:1 test compound to doxorubicin ratio after 48 hrs by MTT-based checkerboard microplate method; assay type: functional; outline: as §3
# [23] = Synergistic cytotoxicity against mouse L5178 cells assessed as combination index at ED75 using 600:1 test compound to doxorubicin ratio after 48 hrs by MTT-based checkerboard microplate method; assay type: functional; outline: as §3
# [24] = Synergistic cytotoxicity against mouse L5178 cells assessed as combination index at ED90 using 600:1 test compound to doxorubicin ratio after 48 hrs by MTT-based checkerboard microplate method; assay type: functional; outline: as §3
structure (smiles),measurement,setting,value
CC(C)(O)CC[C@H]1OC(C)(C)O[C@]1(C)[C@H]1CC=C2C3=C/C(=N/OC(C)(C)C)[C@@H]4C[C@H]5OC(C)(C)O[C@H]5C[C@]4(C)[C@H]3CC[C@@]21C,IC50,HeLa,20.7 µM
same,IC50,MDA-MB-231,15.7 µM
same,IC50,MCF7,17.3 µM
same,IC50,[1],63.2 µM
same,IC50,[2],51.2 µM
same,"inhibition at 10 min, 20 µM",ABCB1 (P-glycoprotein),78.8%
same,CI,[3],0.5
same,CI,[4],0.79
same,CI,[5],0.32
same,CI,[6],0.33
same,CI,[7],0.34
same,CI,[8],0.32
same,CI,[9],0.31
same,CI,[10],0.34
same,CI,[11],0.23
same,CI,[12],0.53
same,CI,[13],0.59
same,CI,[14],0.42
same,CI,[15],0.29
same,CI,[16],0.23
same,CI,[17],0.82
same,CI,[18],0.67
same,CI,[19],0.55
same,CI,[20],0.47
same,CI,[21],0.53
same,CI,[22],0.88
same,CI,[23],0.91
same,CI,[24],0.94
